Measured values of several laboratories.
Protocols differ between the studies behind these lines.
Organism: Mycobacterium tuberculosis
Read-out: microbial growth

Compound	assay	system	conditions	MIC
CCC1CCC2(CC1)SC(C)C(=O)N2NC(=O)c1[nH]c2ccc(Cl)cc2c1-c1ccccc1 (centres unmarked)		ATCC27294 H37RV		1000 µM
NNC(=O)c1ccncc1				0.03 µg/mL
COC(=O)c1cc(-c2cccc(NC(=S)Nc3cccc(Cl)c3)c2)on1		ATCC27294 H37RV	7 days	4 µg/mL
O=[N+]([O-])c1ccc(/C(O)=C/C(=S)S)cc1		ATCC27294 H37RV	8 days	7.8 µg/mL
O=C(CCNS(=O)(=O)c1ccc([N+](=O)[O-])cc1)N1CCN(C(c2ccc(F)cc2)c2ccc(F)cc2)CC1		ATCC27294 H37RV		25 µg/mL
CN[C@H](CC(C)C)C(=O)N[C@H]1C(=O)N[C@@H](CC(N)=O)C(=O)N[C@H]2C(=O)N[C@H]3C(=O)N[C@H](C(=O)N[C@H](C(=O)O)c4cc(O)cc(O)c4-c4cc3ccc4O)[C@H](O)c3ccc(c(Cl)c3)Oc3cc2cc(c3O[C@@H]2O[C@H](CO)[C@@H](O)[C@H](O)[C@H]2O[C@H]2C[C@](C)(N)[C@H](O)[C@H](C)O2)Oc2ccc(cc2Cl)[C@H]1O	resazurin	H37RA	14 days	65 µg/mL
CC(C)=CCCC(C)CC1CC(=O)c2ccc(O)cc2O1 (centres unmarked)	broth dilution	H37RV		100 µg/mL
CC1CC(C)(C)CC2(C1)SCC(=O)N2NC(=O)c1[nH]c2ccc(Cl)cc2c1-c1ccccc1 (centres unmarked)		ATCC27294 H37RV		500 µM
COC(=O)c1cc(-c2cccc(NC(=S)Nc3cccc(Br)c3)c2)on1		ATCC27294 H37RV	7 days	8 µg/mL
NNC(=O)c1ccncc1	resazurin	H37RV		0.8 µM
Cc1cc(C)n(C(=O)c2ccc(-n3c(C)ccc3C)cc2)n1	broth dilution	H37RV	21 days	8 µg/mL
C=C[C@@H](O)C#CC#C[C@@H](O)/C=C\CCCCCCC	resazurin	ATCC35801 ERDMAN	7 days	6 µg/mL
COC(=O)c1cc(-c2cccc(NC(=O)Nc3ccc(C)c(Cl)c3)c2)on1		ATCC27294 H37RV	7 days	16 µg/mL
COc1cc(C=NC2=NN(c3ccccc3)C(=O)C2=NNc2nc(-c3ccccc3)cs2)ccc1O	resazurin	H37RV		12.5 µg/mL
Cc1ccc(NC(=O)c2ccccc2)cc1Nc1nccn1-c1cc(NC2CCCC2)ncn1		W4		> 20 µM
O=C1CC[C@@H]2CN(Cc3ccccc3)CC[C@@]23OC[C@H](C2CC2)N13		H37RV		37 µM
O=C1C(=NNc2nc(-c3ccccc3)cs2)C(N=Cc2ccccc2Cl)=NN1c1ccccc1	resazurin	H37RV	5 days	51.5 µM
O=C1COCCN1c1ccc(CO[C@@H]2COc3nc([N+](=O)[O-])cn3C2)cc1F		H37RV		0.4 to 0.8 µg/mL
O=C1C(Cl)=C(Cl)C(=O)c2ccccc21		H37RV	14 days	10 µg/mL
COC(=O)c1cc(-c2cccc(NC(=O)Nc3ccccc3F)c2)on1		ATCC27294 H37RV	7 days	2 µg/mL
Cc1c(Cc2ccc(F)cc2F)c(=O)n2c([nH]c3ccccc32)c1C#N	broth dilution	H37RV		1 µg/mL
O=C(C1CCCN(S(=O)(=O)c2ccc([N+](=O)[O-])cc2)C1)N1CCN(C(c2ccc(F)cc2)c2ccc(F)cc2)CC1 (centres unmarked)		ATCC27294 H37RV		> 25 µg/mL
CO[C@H]1/C=C/O[C@@]2(C)Oc3c(C)c(O)c4c(O)c(c(/C=N/N5CCN(C)CC5)c(O)c4c3C2=O)NC(=O)/C(C)=C\C=C\[C@H](C)[C@H](O)[C@@H](C)[C@@H](O)[C@@H](C)[C@H](OC(C)=O)[C@@H]1C		H37RV	5 days	0.003 µM
Cc1cn2c(C(=O)NCc3ccc(S(F)(F)(F)(F)F)cc3)c(C)nc2s1		H37RV	5 days	0.4 µM
CCCCCCCCCCC[C@@H](C[C@@H]1OC(=O)[C@H]1CCCCCC)OC(=O)[C@H](CC(C)C)NC=O	resazurin	H37RA		24 µg/mL

Compound	assay	system	conditions	MIC
Cc1ccc(C)n1-c1ccc(-c2nnc(-c3ccccc3[N+](=O)[O-])[nH]2)cc1	broth dilution	H37RV	21 days	16 µg/mL
Cc1c(Cc2ccc(Cl)cc2)c(=O)n2c([nH]c3ccccc32)c1C#N	broth dilution	H37RV		1 µg/mL
NNC(=O)c1ccncc1		THP-1, H37RV		0.22 µM
COC(=O)c1cc(-c2cccc(NC(=O)Nc3ccc(Cl)c(Cl)c3)c2)on1		ATCC27294 H37RV	7 days	0.25 µg/mL
Nc1ccc(C(=O)O)c(O)c1	broth dilution	H37RV		0.125 µg/mL
Cc1ccc(C)n1-c1ccc(-c2nnc(-c3ccccc3Cl)[nH]2)cc1	broth dilution	H37RV	21 days	8 µg/mL
O=C1C(=NNc2nc(-c3ccccc3)cs2)C(N=Cc2ccc(O)c(O)c2)=NN1c1ccccc1	resazurin	H37RV		3.12 µg/mL
Cc1cc(N)c2ccccc2[n+]1CCCCCCCCCC[n+]1c(C)cc(N)c2ccccc21	broth dilution			1.2 µg/mL
CC(C)CC=CC=CC(=O)NC(CC(N)=O)C(=O)NC1C(=O)NC(c2ccc(O)cc2)C(=O)NC(CCCN)C(=O)NC(C(C)O)C(=O)NC(c2ccc(O)cc2)C(=O)NC(c2ccc(O)cc2)C(=O)NC(C(C)O)C(=O)NC(Cc2ccccc2)C(=O)NC(CCCN)C(=O)NC(c2ccc(OC3OC(CO)C(O)C(O)C3OC3OC(CO)C(O)C(O)C3O)cc2)C(=O)NC(C(C)O)C(=O)NC(c2ccc(O)cc2)C(=O)NCC(=O)NC(CC(C)C)C(=O)NC(C)C(=O)NC(c2ccc(O)c(Cl)c2)C(=O)OC1C(N)=O (centres unmarked)		H37RV	14 days	6.25 to 12.5 µg/mL
CC1SC2(CCC(c3ccccc3)CC2)N(NC(=O)c2[nH]c3ccc(Cl)cc3c2-c2ccccc2)C1=O (centres unmarked)		ATCC27294 H37RV		7.8 µM
C[C@@H](O)[C@H]1C(=O)N2C(C(=O)O)=C(SCCN=CN)C[C@H]12	resazurin	H37RA	14 days	16 µg/mL
Cc1ccc(C)n1-c1ccc(-c2nnc(S)s2)cc1	broth dilution	H37RV	21 days	1 µg/mL
C[C@@H]1CN(CC2CCCCC2)C[C@H](C)N1c1nc(=O)c2cc(C(F)(F)F)cc(C#N)c2s1	resazurin	H37RV		> 2 µM
COC(=O)c1cc(-c2cccc(NC(=O)Nc3cccc(Cl)c3Cl)c2)on1		ATCC27294 H37RV	7 days	0.5 µg/mL
NC(=O)c1cnccn1	resazurin	H37RV		3.12 µg/mL
CCC1CCC2(CC1)SCC(=O)N2NC(=O)c1[nH]c2ccc(Cl)cc2c1-c1ccccc1 (centres unmarked)		ATCC27294 H37RV		250 µM
N#Cc1cc(C(F)(F)F)cc2c(=O)nc(N3CCN(CC4CC4)CC3)sc12	resazurin	H37RV		> 2 µM
CCc1nc2ccc(Cl)cn2c1C(=O)NCc1cccc(S(F)(F)(F)(F)F)c1		H37RV	5 days	0.28 µM
[H]/N=C(/N)N[C@H]1[C@H](O)[C@@H](O)[C@H](O[C@@H]2O[C@@H](C)[C@](O)(C=O)[C@H]2O[C@@H]2O[C@@H](CO)[C@H](O)[C@@H](O)[C@@H]2NC)[C@@H](N/C(N)=N\[H])[C@@H]1O	resazurin	H37RV		6.25 µg/mL
CC(C)[C@H]1CO[C@]23CCN(Cc4ccccc4)C[C@H]2CCC(=O)N13	resazurin	H37RV	7 days	5.73 µM
NNC(=O)c1ccncc1		H37RV		0.05 µg/mL
COC(=O)c1cc(-c2cccc(NC(=S)Nc3ccc(F)cc3)c2)on1		ATCC27294 H37RV	7 days	4 µg/mL
CC(C)[C@H]1CO[C@]23CCN(Cc4ccc(C(F)(F)F)cc4)C[C@H]2CCC(=O)N13		H37RV	7 days	0.16 µM
CCCCCCC/C=C\C(O)C#CC#CC(=O)CCOC (centres unmarked)	resazurin	ATCC35801 ERDMAN	7 days	> 60 µg/mL
COC(=O)c1cc(-c2cccc(NC(=O)Nc3ccccc3OC)c2)on1		ATCC27294 H37RV	7 days	0.5 µg/mL
